Results taken from ChEMBL document CHEMBL1124339, “Conformationally restricted analogues of atriopeptin(103-125)amide” (J Med Chem, 1989).

Columns and labels:
Oryctolagus cuniculus [1] = species: Oryctolagus cuniculus; test: Relative binding potency towards vasorelaxant binding site compared to AP(103-126)
How it was run: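 Varied unlabeled peptide concentrations; started by adding membranes; 30 min at 25 °C. Filtration with ice-cold buffer, then gamma counting. Nonspecific binding measured with 10^-6 M unlabeled reference peptide. Specific binding fitted by nonlinear least squares.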

[2] = system: Atrial natriuretic peptide receptor 3 (Oryctolagus cuniculus); test: Relative binding potency towards non-vasorelaxant binding site compared to AP(103-126)
Oryctolagus cuniculus [3] = species: Oryctolagus cuniculus; test: Effective concentration in vasorelaxant assay; 0.05-0.3 uM; assay type: functional
Oryctolagus cuniculus [4] = species: Oryctolagus cuniculus; test: Relative potency for vasorelaxant activity of the compound; assay type: functional
Oryctolagus cuniculus [5] = species: Oryctolagus cuniculus; test: Effective concentration in vasorelaxation assay; 0.05-0.3 uM; assay type: functional

| Compound | Relative potency (Oryctolagus cuniculus [1]) | Relative potency [2] | EC50 (Oryctolagus cuniculus [3]) [nM] | EC50 (Oryctolagus cuniculus [4]) [nM] | EC50 (Oryctolagus cuniculus [5]) [nM] |
| --- | --- | --- | --- | --- | --- |
| CC[C@H](C)[C@@H]1NC(=O)[C@H](CCCN=C(N)N)NC(=O)[C@H](CC(=O)O)NC(=O)[C@H]([C@@H](C)CC)NC(=O)[C@H](CCCN=C(N)N)NC(=O)[C@@H](CSCNC(C)=O)NC(=O)CNC(=O)[C@H](Cc2ccccc2)NC(=O)[C@@H](NC(=O)[C@H](CO)NC(=O)[C@@H](N)CO)CSSC[C@@H](C(=O)N[C@@H](CC(N)=O)C(=O)N[C@@H](CO)C(=O)N[C@@H](Cc2ccccc2)C(=O)N[C@@H](CCCN=C(N)N)C(N)=O)NC(=O)CNC(=O)[C@H](CC(C)C)NC(=O)CNC(=O)[C@H](CO)NC(=O)[C@H](CCC(N)=O)NC(=O)[C@H](C)NC(=O)CNC1=O | 4.3 | 4.3 |  |  |  |
| CC[C@H](C)[C@H]1NC(=O)[C@H](CCCN=C(N)N)NC(=O)[C@H](CC(=O)O)NC(=O)[C@@H]([C@@H](C)CC)NC(=O)[C@H](CCCN=C(N)N)NC(=O)[C@@H](CSCNC(C)=O)NC(=O)CNC(=O)[C@@H](Cc2ccccc2)NC(=O)[C@H](NC(=O)[C@H](CO)NC(=O)[C@@H](N)CO)CSSC[C@H](C(=O)N[C@@H](CC(N)=O)C(=O)N[C@@H](CO)C(=O)N[C@@H](Cc2ccccc2)C(=O)N[C@@H](CCCN=C(N)N)C(N)=O)NC(=O)CNC(=O)[C@@H](CC(C)C)NC(=O)CNC(=O)[C@@H](CSCNC(C)=O)NC(=O)[C@H](CCC(N)=O)NC(=O)[C@@H](C)NC(=O)CNC1=O | 0.91 | 0.91 |  |  |  |
| CC[C@H](C)[C@H]1NC(=O)[C@H](CCCN=C(N)N)NC(=O)[C@H](CC(=O)O)NC(=O)[C@@H]([C@@H](C)CC)NC(=O)[C@H](CCCN=C(N)N)NC(=O)[C@H](CSCNC(C)=O)NC(=O)CNC(=O)[C@@H](Cc2ccccc2)NC(=O)[C@H](NC(=O)[C@H](CO)NC(=O)[C@@H](N)CO)CSSC[C@H](C(=O)N[C@@H](CC(N)=O)C(=O)N[C@@H](CO)C(=O)N[C@@H](Cc2ccccc2)C(=O)N[C@@H](CCCN=C(N)N)C(N)=O)NC(=O)CNC(=O)[C@@H](CC(C)C)NC(=O)CNC(=O)[C@H](CSCNC(C)=O)NC(=O)[C@H](CCC(N)=O)NC(=O)[C@@H](C)NC(=O)CNC1=O | 0.48 | 0.48 |  |  |  |
| CC[C@H](C)[C@@H]1NC(=O)[C@H](CCCN=C(N)N)NC(=O)[C@H](CC(=O)O)NC(=O)[C@H]([C@@H](C)CC)NC(=O)[C@H](CCCN=C(N)N)NC(=O)CNC(=O)CNC(=O)[C@H](Cc2ccccc2)NC(=O)[C@@H](NC(=O)[C@H](CO)NC(=O)[C@@H](N)CO)CSSC[C@@H](C(=O)N[C@@H](CC(N)=O)C(=O)N[C@@H](CO)C(=O)N[C@@H](Cc2ccccc2)C(=O)N[C@@H](CCCN=C(N)N)C(N)=O)NC(=O)CNC(=O)[C@H](CC(C)C)NC(=O)CNC(=O)[C@H](CO)NC(=O)[C@H](CCC(N)=O)NC(=O)[C@H](C)NC(=O)CNC1=O |  |  | 50 |  |  |
| CC[C@H](C)[C@@H]1NC(=O)[C@H](CCCN=C(N)N)NC(=O)[C@H](CC(=O)O)NC(=O)[C@H]([C@@H](C)CC)NC(=O)[C@H](CCCN=C(N)N)NC(=O)[C@@H](CCS)NC(=O)CNC(=O)[C@H](Cc2ccccc2)NC(=O)[C@@H](NC(=O)[C@H](CO)NC(=O)[C@@H](N)CO)CSSC[C@@H](C(=O)N[C@@H](CC(N)=O)C(=O)N[C@@H](CO)C(=O)N[C@@H](Cc2ccccc2)C(=O)N[C@@H](CCCN=C(N)N)C(N)=O)NC(=O)CNC(=O)[C@H](CC(C)C)NC(=O)CNC(=O)[C@@H](CCS)NC(=O)[C@H](CCC(N)=O)NC(=O)[C@H](C)NC(=O)CNC1=O | 0.071 | 2.8 |  |  |  |
| CC[C@H](C)[C@@H]1NC(=O)[C@H](CCCN=C(N)N)NC(=O)[C@H](CC(=O)O)NC(=O)[C@H]([C@@H](C)CC)NC(=O)[C@H](CCCN=C(N)N)NC(=O)CNC(=O)CNC(=O)[C@H](Cc2ccccc2)NC(=O)[C@@H](NC(=O)[C@H](CO)NC(=O)[C@@H](N)CO)CSSC[C@@H](C(=O)N[C@@H](CC(N)=O)C(=O)N[C@@H](CO)C(=O)N[C@@H](Cc2ccccc2)C(=O)N[C@@H](CCCN=C(N)N)C(=O)N[C@@H](Cc2ccc(O)cc2)C(=O)O)NC(=O)CNC(=O)[C@H](CC(C)C)NC(=O)CNC(=O)[C@H](CO)NC(=O)[C@H](CCC(N)=O)NC(=O)[C@H](C)NC(=O)CNC1=O |  |  |  | 2.3 | 50 |
| CC[C@H](C)[C@@H]1NC(=O)[C@H](CCCN=C(N)N)NC(=O)[C@H](CC(=O)O)NC(=O)[C@H]([C@@H](C)CC)NC(=O)[C@H](CCCN=C(N)N)NC(=O)[C@@H](CSCNC(C)=O)NC(=O)CNC(=O)[C@H](Cc2ccccc2)NC(=O)[C@@H](NC(=O)[C@H](CO)NC(=O)[C@@H](N)CO)CSSC[C@@H](C(=O)NCC(=O)N[C@@H](CC(C)C)C(=O)NCC(=O)N[C@@H](CSCNC(C)=O)C(=O)N[C@@H](CC(N)=O)C(=O)N[C@@H](CO)C(=O)N[C@@H](Cc2ccccc2)C(=O)N[C@@H](CCCN=C(N)N)C(N)=O)NC(=O)[C@H](CCC(N)=O)NC(=O)[C@H](C)NC(=O)CNC1=O | 0.014 | 3.1 |  |  |  |
| CC[C@H](C)[C@H](NC(=O)[C@H](CC/N=C(/N)NO)NC(=O)[C@H](CC(=O)O)NC(=O)[C@@H](NC(=O)[C@H](CCN=C(N)N)NC(=O)[C@H](CSCNC(C)=O)NC(=O)CNC(=O)[C@H](Cc1ccccc1)NC(=O)[C@H](CSCNC(C)=O)NC(=O)[C@H](CO)NC(=O)[C@@H](N)CO)[C@@H](C)CC)C(=O)NCC(=O)N[C@@H](C)C(=O)N[C@@H](CCC(N)=O)C(=O)C1SSC[C@@H](C(=O)N[C@@H](CC(N)=O)C(=O)CN[C@@H](CO)C(=O)N[C@@H](Cc2ccccc2)C(=O)N[C@@H](CCCN=C(N)N)C(N)=O)NC(=O)CNC(=O)[C@H](CC(C)C)NC(=O)CNC(=O)[C@H]1N (stereo in doubt; 9b) | 0.0053 | 2.2 |  |  |  |
| CC[C@H](C)[C@@H]1NC(=O)[C@H](CCCN=C(N)N)NC(=O)[C@H](CC(=O)O)NC(=O)[C@H]([C@@H](C)CC)NC(=O)[C@H](CCCN=C(N)N)NC(=O)[C@@H](CCSCNC(C)=O)NC(=O)CNC(=O)[C@H](Cc2ccccc2)NC(=O)[C@H](NC(=O)[C@H](CO)NC(=O)[C@@H](N)CO)CSSC[C@H](C(=O)N[C@@H](CC(N)=O)C(=O)N[C@@H](CO)C(=O)N[C@@H](Cc2ccccc2)C(=O)N[C@@H](CCCN=C(N)N)C(N)=O)NC(=O)CNC(=O)[C@H](CC(C)C)NC(=O)CNC(=O)[C@H](CSCNC(C)=O)NC(=O)[C@H](CCC(N)=O)NC(=O)[C@H](C)NC(=O)CNC1=O | 0.15 | 0.15 |  |  |  |
